Experimental data taken from ChEMBL document CHEMBL1123461, “Studies on 1,2,3-triazoles. 13. (Piperazinylalkoxy) [1]benzopyrano[2,3-d]-1,2,3-triazol-9(1H)-ones with combined H1-antihistamine and mast cell stabilizing properties” (J Med Chem, 1986).
Activity calls are given as the source filed them. The calls are words filed in the database; no cut-off is given here.

Key:
Rattus norvegicus [1] = species on record: Rattus norvegicus; test: Compound was tested for the inhibition of release of histamine in rat passive peritoneal anaphylaxis; format: functional, organism-based
Method in brief: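 Rat passive peritoneal anaphylaxis: antiserum i.p. sensitization for 2 h, then i.p. ovalbumin challenge (0.4 mg/mL in 5 mL Tyrode). Compound given i.p. in saline 30 s before antigen; dose expressed as concentration in 6 mL fluid. Peritoneal fluid taken at 5 min, supernatant TCA-treated, histamine measured spectrofluorimetrically. 5–7 rats/dose; % inhibition vs positive controls; ED50 from log-dose regression.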

Rattus norvegicus [2] = species on record: Rattus norvegicus; test: Compound was tested for the inhibition of release of extravasation in rat passive peritoneal anaphylaxis; format: functional, organism-based
Method in brief: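 Rats passively sensitized i.p. with 2 mL 1:5 rat antiserum. Two hours later, i.v. Pontamine Sky Blue, then i.p. challenge with 5 mL Tyrode containing 0.4 mg/mL ovalbumin and heparin. Compound given i.p. in 1 mL saline 30 s before antigen; dose expressed as concentration in 6 mL injected. Peritoneal fluid collected at 5 min; dye read at OD 625 nm. 5–7 rats/dose; ED50 from log-dose regression.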

Histamine H1 receptor [3] = target: T1, Histamine H1 receptor (Cavia porcellus, UniProt P31389); test: H1-antihistamine activity in guinea pig ileum; format: functional, tissue-based; details: read-out: pA2 (converted)
T1 sequence (P31389 whole entry): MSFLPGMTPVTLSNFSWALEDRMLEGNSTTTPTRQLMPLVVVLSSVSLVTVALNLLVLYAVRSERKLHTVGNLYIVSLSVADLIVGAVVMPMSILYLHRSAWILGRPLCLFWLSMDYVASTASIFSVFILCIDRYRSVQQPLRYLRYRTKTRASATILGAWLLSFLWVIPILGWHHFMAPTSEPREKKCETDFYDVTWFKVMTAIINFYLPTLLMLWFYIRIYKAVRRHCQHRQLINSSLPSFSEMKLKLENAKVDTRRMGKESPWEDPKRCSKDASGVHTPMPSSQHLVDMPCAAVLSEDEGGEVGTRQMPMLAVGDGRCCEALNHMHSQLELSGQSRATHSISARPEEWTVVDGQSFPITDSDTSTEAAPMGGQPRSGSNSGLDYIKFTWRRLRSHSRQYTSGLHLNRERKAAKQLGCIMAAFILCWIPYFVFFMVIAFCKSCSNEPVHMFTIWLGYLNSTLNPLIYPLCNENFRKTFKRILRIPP
Method in brief: (§1)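 Isolated guinea pig ileum under ca. 1 g tension in Tyrode solution, with isotonic recording of histamine contractions. Method A: repeat histamine dose-response curves at increasing antagonist concentrations, then Schild plot of log(DR−1) vs −log molar concentration; pA2 is the abscissa intercept. Method B: 10-min antagonist exposure, then double histamine dose (~50% maximal single dose), three antagonist doses each tested three times.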

Histamine H1 receptor [4] = target: T1, Histamine H1 receptor; test: Compound was tested for H1-antihistamine activity in guinea pig ileum.; format: functional, tissue-based; details: read-out: pA2 (converted); method in brief: as §1
[5] = target: Histamine H1 receptor (Cavia porcellus) (UniProt P31389); test: Compound was tested for H1-antihistamine activity in guinea pig ileum; IA = Inactive; format: functional, tissue-based; method in brief: as §1
Histamine H1 receptor (Cavia porcellus), sequence (P31389 whole entry): as above

SMILES | IC50 (Rattus norvegicus [1]) | IC50 (Rattus norvegicus [2]) | Kb (Histamine H1 receptor [3]) | Kb (Histamine H1 receptor [4]) | pA2 [5]
COc1ccc(CN(CCN(C)C)c2ccccn2)cc1 [PYRILAMINE] | > 200000 nM |  |  |  | 
CN1CCC(=C2c3ccccc3CC(=O)c3sccc32)CC1 [KETOTIFEN] | > 200000 nM |  |  |  | 
Cc1c(OCCCN2CCN(Cc3ccc(Cl)cc3)CC2)ccc2c(O)c3nnnc-3oc12 | 840 nM | 55000 nM | 1.58 nM |  | 
Cc1ccc(CN2CCN(CCCOc3ccc4c(O)c5nnnc-5oc4c3C)CC2)cc1 | 890 nM | > 20000 nM |  | 15.8 nM | 
O=C(O)c1cc(=O)c2c(OCC(O)COc3cccc4oc(C(=O)O)cc(=O)c34)cccc2o1 |  |  |  |  | inactive
Cc1c(OCCCN2CCN(Cc3ccccc3Cl)CC2)ccc2c(O)c3nnnc-3oc12 | 2300 nM | 10000 nM | 3.98 nM |  | 
Oc1c2nnnc-2oc2cc(OCCCN3CCN(Cc4ccc(Cl)cc4)CC3)ccc12 | 5400 nM | 31000 nM | 0.794 nM |  | 
Cc1c(OCCCN(C)CCN(C)Cc2ccc(Cl)cc2)ccc2c(O)c3nnnc-3oc12 |  |  |  | 79.4 nM | 
Cc1c(OCCCN2CCN(Cc3cccc(Cl)c3)CC2)ccc2c(O)c3nnnc-3oc12 | 1000 nM | > 20000 nM | 3.98 nM |  | 
Cc1c(OCCCN2CCN(Cc3ccccn3)CC2)ccc2c(O)c3nnnc-3oc12 | 100 nM | > 20000 nM | 15.8 nM |  | 
COc1ccc(CN2CCN(CCCOc3ccc4c(O)c5nnnc-5oc4c3C)CC2)cc1 |  |  |  | 63.1 nM | 
